Measured values taken from publication PMC7931646 (The Journal of Experimental Medicine, 2021).

How the values were obtained:
[1] = system: Aβ42 and Aβ40 levels in plasma and brain; assay: Acute single-dose time course efficacy in C57BL/6J mice; format: in vivo, mouse
[2] = target: CYP450 2D6 (Homo sapiens, UniProt P10635); assay: CYP450 inhibition, recombinant isoform; format: in vitro ADME
Method in brief: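 Recombinant human CYP450 isoforms were incubated with isoform-specific probe substrates; for CYP3A4 these were midazolam and testosterone. Inhibition was quantified by LC-MS/MS analysis of probe-substrate turnover.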

[3] = Plasma protein binding, equilibrium dialysis; format: in vitro ADME; settings: rat
Method in brief: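 Equilibrium dialysis of test compound in human, rat or mouse plasma against buffer across a semipermeable membrane. Compound concentrations in both compartments were measured by LC/MS, and percent bound was derived from them.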

[4] = Kinetic solubility in simulated intestinal fluids; format: physicochemical
Method in brief: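 Dissolved test compound concentration in FaSSIF or FeSSIF simulated intestinal fluids, determined by UV/Vis absorbance.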

[5] = single oral dose 5 mg/kg, 6–12 h after administration

CYP450 2D6, sequence (P10635 whole entry, canonical isoform): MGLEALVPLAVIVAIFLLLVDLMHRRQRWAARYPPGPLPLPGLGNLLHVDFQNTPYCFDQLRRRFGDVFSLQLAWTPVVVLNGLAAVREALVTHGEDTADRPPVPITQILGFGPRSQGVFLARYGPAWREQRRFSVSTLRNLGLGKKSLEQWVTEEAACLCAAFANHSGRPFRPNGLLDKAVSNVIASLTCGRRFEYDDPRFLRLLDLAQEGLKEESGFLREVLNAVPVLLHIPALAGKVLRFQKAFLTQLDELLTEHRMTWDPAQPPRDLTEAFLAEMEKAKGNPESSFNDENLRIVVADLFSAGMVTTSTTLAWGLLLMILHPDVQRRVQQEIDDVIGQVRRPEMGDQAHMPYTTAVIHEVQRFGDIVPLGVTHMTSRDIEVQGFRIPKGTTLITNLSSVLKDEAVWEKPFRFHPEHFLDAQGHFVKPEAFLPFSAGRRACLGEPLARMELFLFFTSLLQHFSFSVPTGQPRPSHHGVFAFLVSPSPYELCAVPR

COc1nc(-c2cc(C)c(N[C@@H](C)c3cc(F)cc(F)c3)nn2)ccc1-n1cnc(C)c1 [Compound 2, (S)-N-(1-(3,5-difluorophenyl)ethyl)-6-(6-methoxy-5-(4-methyl-1H-imidazol-1-yl)pyridin-2-yl)-4-methylpyridazin-3-amine]
reduction of brain Aβ42 levels [1, 5]: ~50%
reduction of plasma Aβ42 levels [1, 5]: ~70%
duration of appreciable lowering of brain Aβ42 peptide levels ([1]; single oral dose 10 mg/kg): ~24 h
reduction of Aβ42 levels in brain at peak reduction ([1]; single oral dose 10 mg/kg): > 70%
reduction of Aβ42 levels in plasma at peak reduction ([1]; single oral dose 10 mg/kg): > 90%
time of maximal reduction of Aβ42 levels in plasma ([1]; single oral dose 5 or 10 mg/kg): 1 h
IC50 [2]: 11 µM
% PPB R [3]: 99.9%
FaSSIF dissolved compound concentration ([4]; FaSSIF pH 6.5, UV/Vis absorbance): 80
FeSSIF dissolved compound concentration ([4]; FeSSIF pH 5.8, UV/Vis absorbance): 79
